In general, EC50 refers to the concentration needed to bring the measured effect to its halfway point. In general, IC50 refers to the point on the concentration scale where inhibition reaches its midpoint. For orientation: Kd means the equilibrium constant for the complex coming apart.

Active and inactive are the calls of the source. The calls are words filed in the database; no cut-off is given here. Where a SMILES comes first, the peptide text is derived from it. [ ]: non-standard residue; d: D form. NMeR = CN[C@@H](CCCNC(=N)N)C(=O)O; hArg = N=C(N)NCCCC[C@H](N)C(=O)O; β3hR = N=C(N)NCCC[C@H](N)CC(=O)O; Gly(cPr) = N[C@H](C(=O)O)C1CC1; Orn = NCCC[C@H](N)C(=O)O

A short description of assay [1]: Disruption of PP1 holoenzyme (unknown origin) interaction with protein inhibitor 2 assessed as increase in PP1 phosphatase activity by measuring increase in fluorescence using DiFMUP as substrate enzyme preincubated with I2 for ten mins followed by compound treatment for 20 mins followed by substrate addition by fluorescence based analysis. Also on record: species or system Homo sapiens.

Assay [2] in a line: Binding affinity to PP1 (unknown origin) assessed as binding to RVxF binding site of PP1 by competing with PDP incubated for 60 mins in presence of biotin-PDP2 by ALPHA assay. Also on record: species or system Homo sapiens. The method, boiled down:
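His-tagged PP1 200 nM with biotin-PDP2 67 nM in 50 mM TrisCl pH 7.5, 150 mM NaCl, 0.05% Tween 20, 1 mM MnCl2, 0.1% BSA; serial dilutions starting from 10 mM, 60 min rt; then streptavidin-donor and anti-His-acceptor beads at 5 μg/ml final, 90 min rt in dark; excitation 680 nm, emission 570 nm. Non-specific control used 22 nM GST(His-Biotin) instead.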

Assay [3] in a line: Binding affinity to PP1 (unknown origin) assessed as dissociation constant at compound to protein molar ratio of 1:1 by isothermal titration calorimetry assay. Also on record: species or system Homo sapiens. In a few lines: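 PP1 dialysed into 20 mM TrisCl pH 7.4, 200 mM NaCl, 1 mM TCEP; precipitate removed, protein concentrated to 19.16 μM (0.72 mg/ml) in cell. Peptide dissolved in final dialysis buffer (also the reference), 500 μM in syringe, 1.8 μl injections every 2 min at 25°C. Data corrected for dilution heat and fitted for Kd and stoichiometry.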
On the technique in general: In ITC the heat of successive injections is recorded.

The species entered for assay [4] is Homo sapiens. As to the kind of experiment: Binding affinity to PP1 (unknown origin) assessed as change in entropy at compound to protein molar ratio of 1:1 by isothermal titration calorimetry assay. In a few lines:
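PP1 dialyzed into 20 mM TrisCl pH 7.4, 200 mM NaCl, 1 mM TCEP, precipitate removed, 19.16 μM (0.72 mg/ml) in the cell. Compound 500 μM in last dialysis buffer, injected 1.8 μl every 2 min at 25°C. Data corrected for dilution heat and fitted for stoichiometry, Kd, ΔH, ΔS.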

Assay [5] is filed under the species Homo sapiens. Put plainly: Disruption of PP1 holoenzyme (unknown origin) interaction with protein inhibitor 2 assessed as increase in PP1 phosphatase activity by measuring increase in fluorescence using DiFMUP as substrate at 500 uM enzyme preincubated with I2 for ten mins followed by compound treatment for 20 mins followed by substrate addition by fluorescence based analysis.

Assay [6] has as its system HeLa. As to the kind of experiment: Induction of calcium release in human HeLa cells and measured for 30 mins by fluorescent Ca2+-indicator dye Fluo-4 based fluorescence microscopy. The class given is functional, cell-based. In a few lines:
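HeLa Kyoto cells in low-glucose DMEM, 10% FBS, seeded day before to ~80% confluency; loaded with 0.5 μM Fluo-4 in HEPES imaging buffer pH 7.4 (1.2 mM CaCl2) 30 min rt, washed; confocal imaging ex 488/em 516 nm, 2 min baseline, compound added, recorded 30 min; responder cells counted. Calcium-free variant: CaCl2 omitted, 250 μM EGTA.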

Take `CC(C)[C@H](NC(=O)[C@H](CCCNC(=N)N)NC(=O)[C@@H](N)CCCCN)C(=O)N[C@@H](Cc1cnc[nH]1)C(=O)N[C@@H](Cc1ccccc1)C(N)=O`: in assay [1], the EC50 came out at 0.6 µM. Further, the IC50 in assay [2] amounted to 124 µM. Moreover, the Kd in assay [3] is 2.1 µM. Also, the deltaS in assay [4] came out at 3.94 cal/mol/deg.
As for `CC(C)[C@@H](NC(=O)[C@@H](Cc1cnc[nH]1)NC(=O)[C@H](N)Cc1ccccc1)C(=O)N[C@H](CCCNC(=N)N)C(=O)O`, the result in assay [5] was Active.
For the compound `N=C(N)NCCC[C@H](NC(=O)[C@@H](N)CCCCN)C(=O)N[C@H](C(=O)N[C@@H](Cc1c[nH]cn1)C(=O)N[C@@H](Cc1ccccc1)C(N)=O)C1CC1` (H-KR[Gly(cPr)]HF-NH2), the EC50 in assay [1] was 2.1 µM. Further, in assay [6], the outcome was Active.
`CC(C)[C@H](NC(=O)[C@H](CCCNC(=N)N)N(C)C(=O)[C@@H](N)CCCCN)C(=O)N[C@@H](Cc1cnc[nH]1)C(=O)N[C@@H](Cc1ccccc1)C(N)=O` (H-K[NMeR]VHF-NH2): in assay [1], the EC50 was found to be 4.7 µM. Also, in assay [6], the outcome was Active.
For the compound `CC(C)[C@H](NC(=O)[C@H](CCCCNC(=N)N)NC(=O)[C@@H](N)CCCCN)C(=O)N[C@@H](Cc1cnc[nH]1)C(=O)N[C@@H](Cc1ccccc1)C(N)=O` (H-K[hArg]VHF-NH2), the EC50 in assay [1] stood at 1.7 µM. For the same compound, the Activity entry in assay [6] (DDE = dose-dependent effect) was “Dde”.
On to `CC[C@H](C)[C@H](NC(=O)[C@@H](N)CCCNC(=N)N)C(=O)N[C@H](C(=O)N[C@@H](Cc1ccccc1)C(=O)O)[C@@H](C)O` (H-RITF-OH), for which the outcome in assay [5] was Active.
On the same count and under the same terms, then `CC(C)C[C@H](NC(=O)[C@@H](N)CCCNC(=N)N)C(=O)N[C@H](C(=O)N[C@@H](Cc1ccccc1)C(=O)O)[C@@H](C)O` (H-RLTF-OH), with “Active”; and `CC(C)[C@H](NC(=O)[C@@H](N)CCCNC(=N)N)C(=O)N[C@@H](CCC(=O)O)C(=O)N[C@@H](Cc1ccccc1)C(=O)O` (H-RVEF-OH), with “Active”.
Consider `CC(C)[C@H](NC(=O)[C@@H](N)CCCNC(=N)N)C(=O)NCC(=O)N[C@@H](Cc1ccccc1)C(=O)O` (H-RVGF-OH), for which, in assay [5], the outcome was Active.
Take `CC(C)[C@H](NC(=O)[C@@H](NC(=O)[C@@H](N)CCCNC(=N)N)C(C)C)C(=O)N[C@@H](Cc1ccccc1)C(=O)O` (H-RVVF-OH): the outcome in assay [5] was Active.
As for `CC(C)[C@H](NC(=O)[C@@H](N)CCCNC(=N)N)C(=O)N[C@@H](Cc1ccc(O)cc1)C(=O)N[C@@H](Cc1ccccc1)C(=O)O` (H-RVYF-OH), the result in assay [5] was Active.
With `CC(C)[C@H](NC(=O)[C@H](CCCNC(=N)N)NC(=O)[C@@H](N)CCCN)C(=O)N[C@@H](Cc1c[nH]cn1)C(=O)N[C@@H](Cc1ccccc1)C(N)=O` (H-[Orn]RVHF-NH2), the EC50 in assay [1] stood at 4.1 µM. Further, in assay [6], the result was Active.
The matching figures for `CC(C)[C@H](NC(=O)[C@H](CCCNC(=N)N)NC(=O)C[C@@H](N)CCCNC(=N)N)C(=O)N[C@@H](Cc1cnc[nH]1)C(=O)N[C@@H](Cc1ccccc1)C(N)=O` (H-[β3hR]RVHF-NH2): 3.2 µM and “Active”.

For the origin of these results see ChEMBL document CHEMBL5120861, “Short peptide pharmacophores developed from protein phosphatase-1 disrupting peptides (PDPs)” (Bioorg Med Chem, 2022).
